Series [1] has as its system SH-SY5Y. The series can be described thus: Neuroprotective activity against NMDA-induced cell damage in human SH-SY5Y cells assessed as cell viability at 100 uM preincubated for 6 hrs followed by NMDA addition and measured after 30 mins by MTT assay (reference value: 58.7 +/- 2.3%). (Tetrazolium dyes change colour on reduction, which living cells bring about.)
Series [2] relates to SH-SY5Y. The series can be described thus: Neuroprotective activity against NMDA-induced cell damage in human SH-SY5Y cells assessed as cell viability at 1 uM preincubated for 6 hrs followed by NMDA addition and measured after 30 mins by MTT assay (reference value: 58.7 +/- 2.3%). The conditions noted are these: read-out: Activity. Format: functional.
Series [3] concerns SH-SY5Y. The series can be described thus: Neuroprotective activity against NMDA-induced cell damage in human SH-SY5Y cells assessed as cell viability at 10 uM preincubated for 6 hrs followed by NMDA addition and measured after 30 mins by MTT assay (reference value: 58.7 +/- 2.3%). The conditions noted are these: read-out: Activity. Type of series: functional.
The subject of series [4] is SH-SY5Y. Kind of series: Neuroprotective activity against NMDA-induced cell damage in human SH-SY5Y cells assessed as cell viability at 0.1 uM preincubated for 6 hrs followed by NMDA addition and measured after 30 mins by MTT assay (reference value: 58.7 +/- 2.3%). Format: functional. The conditions noted are these: read-out: Activity.
The nature of series [5]: Half life in human liver microsomes at 10 uM preincubated for 10 mins followed by NADPH addition and measured up to 60 mins. Format: ADME, microsome. The gist of the method:
(§1)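 Human liver microsomes were incubated for 60 min with an NADPH regenerating system to derive T1/2 and CL (µL/min/mg). A no-cofactor sample, with buffer replacing NADPH, was run alongside over 60 min to give % parent remaining.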

A short description of series [6]: Clearance in human liver microsomes at 10 uM preincubated for 10 mins followed by NADPH addition and measured up to 60 mins. The conditions noted are these: read-out: CLH. Format: ADME, microsome. Summed up:
as §1
For orientation: Microsomes from liver hold many membrane-bound enzymes, among them those of drug oxidation.

Series [7] in a line: Metabolic stability in human liver microsomes assessed as parent compound remaining at 10 uM after 60 mins in absence of NADPH. Format: ADME, microsome. The settings on record: read-out: Stability. The gist of the method: as §1

On to `O=C(OCc1ccccc1)[C@@H]1CCC2=Nc3ccccc3CN21`, for which, in series [1], the Activity was 57.4%. Moreover, in series [2], the viability at 1 µM is 65.5%. For the same molecule, in series [3], the viability at 10 µM turned out to be 66.1%. The viability at 0.1 µM in series [4] was found to be 61%.
The matching figures for `O=C(NCCCc1ccccc1)[C@H]1CCC2=Nc3ccc(Br)cc3CN21`: 44.1%, 72.1%, 65.4% and 58.1%.
Taken in the same sequence, the figures for `COc1ccc(CNC(=O)[C@@H]2CCC3=Nc4ccc(Br)cc4CN32)cc1` were 55.3%, 68.8%, 74.3% and 60.4%.
`O=C(NCCCc1ccccc1)[C@@H]1CCC2=Nc3ccc(Br)cc3CN21`: in series [1], the Activity is listed as 42.2%. Further, the viability at 1 µM in series [2] worked out at 76.6%. Besides, the viability at 10 µM in series [3] amounted to 66.1%. Also, the viability at 0.1 µM in series [4] was 69.1%.
Taken in the same sequence, the figures for `O=C(NCc1ccc(F)cc1)[C@@H]1CCC2=Nc3ccc(Br)cc3CN21` were 60.1%, 70.4%, 70.4% and 64.8%.
The matching figures for `O=C(NCCc1ccc(F)cc1)[C@@H]1CCC2=Nc3ccccc3CN21`: 33.5%, 75.4%, 68.1% and 71.4%.
Taken in the same sequence, the figures for `O=C(NCc1ccc(O)cc1)[C@H]1CCC2=Nc3ccc(Br)cc3CN21` were 56.9%, 78%, 67.4% and 75%.
For `COc1ccc(CCNC(=O)[C@@H]2CCC3=Nc4ccccc4CN32)cc1`, in series [1], the Activity is listed as 60%. In addition, the viability at 1 µM in series [2] was 81%. The viability at 10 µM in series [3] turned out to be 75.1%. Further, in series [4], the viability at 0.1 µM was found to be 73%.
The matching figures for `O=C(NCCc1ccc(O)cc1)[C@H]1CCC2=Nc3ccc(Br)cc3CN21`: 81.5%, 74.5%, 78.2% and 67.8%.
With `O=C(NCc1ccc(F)cc1)[C@H]1CCC2=Nc3ccccc3CN21`, in series [1], the Activity is given as 63.9%. Also, the viability at 1 µM in series [2] was 74.7%. Moreover, the viability at 10 µM in series [3] turned out to be 72.9%. Further, in series [4], the viability at 0.1 µM came to 71.1%.
The matching figures for `O=C(NCCc1c[nH]c2ccccc12)[C@@H]1CCC2=Nc3ccccc3CN21`: 78.2%, 72%, 80.9% and 66.2%.
The matching figures for `O=C(NCCc1ccc(O)cc1)[C@H]1CCC2=Nc3ccccc3CN21`: 68%, 80.7%, 70.5% and 65.2%.
Taken in the same sequence, the figures for `O=C(NCCc1ccccc1)[C@@H]1CCC2=Nc3ccccc3CN21` were 57.5%, 77.6%, 80% and 73.7%.
As to `O=C(NCc1ccc(F)cc1)[C@@H]1CCC2=Nc3ccccc3CN21`, the Activity in series [1] came out at 63.2%. Also, the viability at 1 µM in series [2] was 72.6%. For the same molecule, the viability at 10 µM in series [3] amounted to 78.9%. The viability at 0.1 µM in series [4] stood at 67.1%.
The matching figures for `O=C(Nc1ccc(O)cc1)[C@H]1CCC2=Nc3ccccc3CN21`: 73.3%, 67.2%, 69.6% and 65.6%.
The matching figures for `Cc1ccc(CNC(=O)[C@@H]2CCC3=Nc4ccccc4CN32)cc1`: 54.5%, 73.4%, 72.5% and 66.2%.
The matching figures for `COc1ccc(CNC(=O)[C@H]2CCC3=Nc4ccccc4CN32)cc1`: 58.4%, 70.7%, 76.2% and 66.6%.
For `O=C(NCc1ccc(O)cc1)[C@@H]1CCC2=Nc3ccccc3CN21`, the Activity in series [1] is 70.3%. Also, the viability at 1 µM in series [2] was found to be 72%. Further, the viability at 10 µM in series [3] turned out to be 73.8%. Besides, the viability at 0.1 µM in series [4] amounted to 67.6%.
The matching figures for `O=C(Nc1ccccc1)[C@@H]1CCC2=Nc3ccccc3CN21`: 54.6%, 71.4%, 60.4% and 68.7%.
The matching figures for `O=C(NCc1ccc(O)cc1)[C@H]1CCC2=Nc3ccccc3CN21`: 60.9%, 68%, 64.2% and 65.2%.
Regarding `N=C(NCc1ccc(O)cc1)[C@@H]1CCC2=Nc3ccccc3CN21`, the Activity in series [1] amounted to 64.3%. The viability at 1 µM in series [2] stood at 69.2%. Further, the viability at 10 µM in series [3] is 70.2%. Besides, in series [4], the viability at 0.1 µM stood at 61.6%.
The matching figures for `O=C(NCCCc1ccccc1)[C@H]1CCC2=Nc3ccccc3CN21`: 42%, 71.6%, 70.2% and 62.2%.
The half-life is the time needed for the level to fall by half in the phase considered. As to `C[C@@H]([C@@H](O)c1ccc(O)cc1)N1CCC(Cc2ccccc2)CC1` [(S)-IFENPRODIL], the Activity in series [1] was found to be 65.1%. This molecule gave a half-life at 10 µM in series [5] of 12.8 min. Further, in series [2], the viability at 1 µM worked out at 72.7%. Moreover, the viability at 10 µM in series [3] came out at 79.5%. Further, in series [6], the microsomal CLint at 10 µM worked out at 109 µL/min/mg. For the same molecule, in series [4], the viability at 0.1 µM came out at 71%. Besides, the remaining at 1 h, 10 µM in series [7] turned out to be 87.3%.
In the case of `COc1ccc(CNC(=N)[C@@H]2CCC3=Nc4ccccc4CN32)cc1`, in series [1], the Activity is recorded as 56.9%. In addition, the viability at 1 µM in series [2] is 65.8%. The viability at 10 µM in series [3] was determined as 66.1%. In addition, in series [4], the viability at 0.1 µM is 64.8%.
The matching figures for `O=C(NCCCc1ccccc1)[C@@H]1CCC2=Nc3ccccc3CN21`: 30.3%, 71.2%, 63.4% and 67.2%.
Taken in the same sequence, the figures for `O=C(NCc1ccccc1)[C@@H]1CCC2=Nc3ccccc3CN21` were 64.4%, 71.6%, 70.5% and 68.4%.
Taken in the same sequence, the figures for `O=C(NCCc1ccc(O)cc1)[C@@H]1CCC2=Nc3ccccc3CN21` were 67.8%, 78.1%, 81.4% and 67.7%.
`O=C(N[C@H](CO)Cc1ccccc1)[C@@H]1CCC2=Nc3ccccc3CN21`: the Activity in series [1] stood at 72.4%. Also, the viability at 1 µM in series [2] is 82.6%. For the same molecule, the viability at 10 µM in series [3] was 79.6%. Further, the viability at 0.1 µM in series [4] was found to be 67.1%.
Taken in the same sequence, the figures for `COc1ccc(CNC(=O)[C@@H]2CCC3=Nc4ccccc4CN32)cc1` were 64.4%, 71.8%, 74.1% and 68.1%.
Regarding `O=C(Nc1ccc(O)cc1)[C@@H]1CCC2=Nc3ccccc3CN21`, the Activity in series [1] was 70.9%. Further, in series [2], the viability at 1 µM turned out to be 68.3%. Moreover, the viability at 10 µM in series [3] is 70.1%. Besides, the viability at 0.1 µM in series [4] worked out at 67.7%.
Taken in the same sequence, the figures for `COc1ccc(NC(=O)[C@@H]2CCC3=Nc4ccccc4CN32)cc1` were 48.4%, 72.7%, 66.4% and 64.7%.
For `COc1ccc(COC(=O)[C@@H]2CCC3=Nc4ccccc4CN32)cc1`, the Activity in series [1] is 63.6%. Moreover, the half-life at 10 µM in series [5] stood at 1.2 min. Also, the viability at 1 µM in series [2] was found to be 64.1%. In addition, in series [3], the viability at 10 µM worked out at 65.3%. Besides, the microsomal CLint at 10 µM in series [6] stood at 1180 µL/min/mg. Also, the viability at 0.1 µM in series [4] came out at 61.4%. Moreover, the remaining at 1 h, 10 µM in series [7] was determined as 3.2%.
Regarding `N=C(NCc1ccccc1)[C@@H]1CCC2=Nc3ccccc3CN21`, the Activity in series [1] was 66.4%. The viability at 1 µM in series [2] is 68.6%. Also, in series [3], the viability at 10 µM was 68.8%. The viability at 0.1 µM in series [4] was found to be 61.6%.
The matching figures for `O=C(Nc1ccc(O)cc1)[C@@H]1CCC2=Nc3ccc(Br)cc3CN21`: 68.4%, 66.2%, 68% and 62.9%.
The matching figures for `O=C(NCc1ccc(O)cc1)[C@@H]1CCC2=Nc3ccc(Br)cc3CN21`: 60%, 73.5%, 76% and 69%.
The matching figures for `O=C(Nc1ccc(O)cc1)[C@H]1CCC2=Nc3ccc(Br)cc3CN21`: 66%, 71.3%, 68.3% and 61.7%.

These data come from ChEMBL document CHEMBL4229377, “Design, synthesis and bioevaluation of 1,2,3,9-tetrahydropyrrolo[2,1-b]quinazoline-1-carboxylic acid derivatives as potent neuroprotective agents” (Eur J Med Chem, 2018).
